Measured values reported in ChEMBL document CHEMBL1158122, “Anti-inflammatory, anti-tumor-promoting, and cytotoxic activities of constituents of marigold (Calendula officinalis) flowers” (J Nat Prod, 2006).

Tests used:
[1] = system: Mus musculus; assay: Antiinflammatory activity against TPA-induced ear edema in mouse; assay type: functional
Procedure, shortened: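 Specific-pathogen-free female ICR mice were housed five per cage at 24 ± 2 °C. Inflammation was induced on the ear with TPA at 1 µg/ear, and the test agent was applied per ear. Ear edema inhibition was expressed as ID50 in mg per ear.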

[2] = Cytotoxicity against human Raji cells assessed as cell viability at 1000 molar ratio; assay type: cell-based; conditions: read-out: Activity
Procedure, shortened: (§1)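 Raji cells were treated with 32 pmol TPA to induce EBV early antigen activation. The test agent was added at 10, 100, 500 or 1000 mol ratio relative to TPA, and Raji cell viability was measured alongside EA activation.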

[3] = Cytotoxicity against human Raji cells assessed as cell viability at 10 molar ratio; assay type: cell-based; conditions: read-out: Activity; procedure, shortened: as §1
[4] = system: Raji; assay: Inhibition of TPA-induced EBV-early antigen activation in human Raji cells at 1000 molar ratio relative to TPA; assay type: cell-based; set-up: scale not given: the % may be the effect or the level left; conditions: human gammaherpesvirus 4
[5] = Inhibition of TPA-induced EBV-early antigen activation in human Raji cells relative to TPA; assay type: cell-based, human gammaherpesvirus 4
[6] = system: Raji; assay: Inhibition of TPA-induced EBV-early antigen activation in human Raji cells at 100 molar ratio relative to TPA; assay type: cell-based; set-up: scale not given: the % may be the effect or the level left; conditions: human gammaherpesvirus 4
[7] = system: Raji; assay: Inhibition of TPA-induced EBV-early antigen activation in human Raji cells at 500 molar ratio relative to TPA; assay type: cell-based; set-up: scale not given: the % may be the effect or the level left; conditions: human gammaherpesvirus 4
[8] = Cytotoxicity against human Raji cells assessed as cell viability at 500 molar ratio; assay type: cell-based; conditions: read-out: Activity; procedure, shortened: as §1
[9] = Cytotoxicity against human Raji cells assessed as cell viability at 100 molar ratio; assay type: cell-based; conditions: read-out: Activity; procedure, shortened: as §1
[10] = system: Raji; assay: Inhibition of TPA-induced EBV-early antigen activation in human Raji cells at 10 molar ratio relative to TPA; assay type: cell-based; set-up: scale not given: the % may be the effect or the level left; conditions: human gammaherpesvirus 4

Row | IC50 [5] | SMILES | ID50 [1] | viability at 1000 molar ratio [2] | viability at 10 molar ratio [3] | Activity [4] | Activity [6] | Activity [7] | viability at 500 molar ratio [8] | viability at 100 molar ratio [9] | Activity [10]
1 | 480 molar ratio | CCCCOC(=O)[C@H]1O[C@@H](O[C@H]2CC[C@]3(C)[C@H]4CC=C5[C@@H]6CC(C)(C)CC[C@]6(C(=O)O[C@@H]6O[C@H](CO)[C@@H](O)[C@H](O)[C@H]6O)CC[C@@]5(C)[C@]4(C)CC[C@H]3C2(C)C)[C@H](O[C@@H]2O[C@H](CO)[C@@H](O)[C@H](O)[C@H]2O)[C@@H](O[C@@H]2O[C@H](CO)[C@H](O)[C@H](O)[C@H]2O)[C@@H]1O | 0.06 mg | 70% | > 80% | 10.6% | 71.6% | 43.2% | > 80% | > 80% | 100%
2 | 475 molar ratio | CC1(C)CC[C@]2(C(=O)O[C@@H]3O[C@H](CO)[C@@H](O)[C@H](O)[C@H]3O)CC[C@]3(C)C(=CC[C@@H]4[C@@]5(C)CC[C@H](O[C@@H]6O[C@H](C(=O)O)[C@@H](O)[C@H](O[C@@H]7O[C@H](CO)[C@H](O)[C@H](O)[C@H]7O)[C@H]6O)C(C)(C)[C@@H]5CC[C@]43C)[C@@H]2C1 [CALENDULAGYCOSIDE C] | 0.2 mg | 70% | > 80% | 13.2% | 73.1% | 51% | > 80% | > 80% | 100%
3 | 487 molar ratio | COC(=O)[C@H]1O[C@@H](O[C@H]2CC[C@]3(C)[C@H]4CC=C5[C@@H]6CC(C)(C)CC[C@]6(C(=O)O[C@@H]6O[C@H](CO)[C@@H](O)[C@H](O)[C@H]6O)CC[C@@]5(C)[C@]4(C)CC[C@H]3C2(C)C)[C@H](O[C@@H]2O[C@H](CO)[C@@H](O)[C@H](O)[C@H]2O)[C@@H](O[C@@H]2O[C@H](CO)[C@H](O)[C@H](O)[C@H]2O)[C@@H]1O | 0.06 mg | 70% | > 80% | 16% | 77.8% | 53.6% | > 80% | > 80% | 100%
